Measured values as given in ChEMBL document CHEMBL3102723, “Design, synthesis and anti-inflammatory evaluation of novel 5-benzylidene-3,4-dihalo-furan-2-one derivatives” (Eur J Med Chem, 2014).
Activity calls are given as the source filed them. The calls are words filed in the database; no cut-off is given here.

What was measured:
[1] = tested on: RAW264.7; experiment: Antiinflammatory activity in mouse RAW264.7 cells assessed as inhibition of LPS-induced nitric oxide release at 10 uM treated 2 hrs before LPS challenge measured after 48 hrs by Griess assay relative to control; type: functional
[2] = Cytotoxicity against mouse RAW264.7 cells assessed as cell viability at 5 uM after 48 hrs by MTT assay relative to control; type: cell-based; details: read-out: Activity
Procedure, shortened: (§1)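 MTT assay. RAW264.7 cells at 4 × 10^3 cells/well, cultured 16 h, then exposed to compounds diluted in DMEM for 48 h. MTT (0.5 mg/mL) added for 4 h, formazan dissolved in DMSO, OD570 read. Viability = compound OD570/blank OD570 × 100%, with the medium-only blank set as 100%. Three independent experiments.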

[3] = Cytotoxicity against mouse RAW264.7 cells assessed as cell viability at 10 uM after 48 hrs by MTT assay relative to control; type: cell-based; details: read-out: Activity; procedure, shortened: as §1
[4] = tested on: RAW264.7; experiment: Antiinflammatory activity in mouse RAW264.7 cells assessed as inhibition of LPS-induced IL-6 release at 10 uM treated 2 hrs before LPS challenge measured by ELISA; type: functional, cell-based; details: TDE = time-dependent effect
[5] = molecular target: T1, Peroxisome proliferator-activated receptor gamma (Mus musculus) (UniProt P37238); experiment: Inhibition of PPARgamma in mouse RAW264.7 cells assessed as inhibition of LPS-induced p38 MAPK phosphorylation at 10 uM after 4 hrs by Western blot analysis in presence of PPARgamma antagonist GW9662; type: cell-based
T1 sequence (whole entry): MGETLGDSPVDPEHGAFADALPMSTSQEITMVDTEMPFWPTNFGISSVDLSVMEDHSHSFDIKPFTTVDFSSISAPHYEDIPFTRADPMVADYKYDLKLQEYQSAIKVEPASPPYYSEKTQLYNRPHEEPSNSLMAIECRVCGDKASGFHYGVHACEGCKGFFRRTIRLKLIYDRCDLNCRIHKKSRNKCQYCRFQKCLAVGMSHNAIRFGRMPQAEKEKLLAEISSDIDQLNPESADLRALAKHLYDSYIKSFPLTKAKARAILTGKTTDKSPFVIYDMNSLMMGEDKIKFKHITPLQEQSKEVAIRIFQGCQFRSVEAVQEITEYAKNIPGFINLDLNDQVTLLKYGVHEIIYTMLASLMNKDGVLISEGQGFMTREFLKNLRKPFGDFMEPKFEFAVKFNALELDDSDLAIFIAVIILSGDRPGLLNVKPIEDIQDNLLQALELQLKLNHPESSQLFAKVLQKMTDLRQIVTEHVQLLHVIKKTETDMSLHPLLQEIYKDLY
Procedure, shortened: (§2)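 RAW264.7 cells at 2 × 10^6 per well, cultured 18 h, then given fresh medium with compounds plus 500 ng/mL LPS for 4 h, with GW9662 at 5 where included. Lysates clarified at 14,000 × g, protein by BCA, equal loads on SDS-PAGE. Blots blocked in 5% milk/TBST, primary antibodies 1:1000 overnight, secondary 1:1000 90 min, ECL detection. Means ± SD (n = 3).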

[6] = molecular target: T1, Peroxisome proliferator-activated receptor gamma (Mus musculus); experiment: Inhibition of PPARgamma in mouse RAW264.7 cells assessed as inhibition of LPS-induced ERK1/2 phosphorylation at 10 uM after 4 hrs by Western blot analysis in presence of PPARgamma antagonist GW9662; type: cell-based; procedure, shortened: as §2
[7] = molecular target: T1, Peroxisome proliferator-activated receptor gamma (Mus musculus); experiment: Inhibition of PPARgamma in mouse RAW264.7 cells assessed as inhibition of LPS-induced IkappaBalpha phosphorylation at 10 uM after 4 hrs by Western blot analysis in presence of PPARgamma antagonist GW9662; type: cell-based; procedure, shortened: as §2
[8] = tested on: RAW264.7; experiment: Antiinflammatory activity in mouse RAW264.7 cells assessed as inhibition of LPS-induced TNF-alpha release at 10 uM treated 2 hrs before LPS challenge measured after 6 hrs by ELISA (reference value: 5.9 +/- 0.5 pg/ml); type: functional
[9] = tested on: RAW264.7; experiment: Antiinflammatory activity in mouse RAW264.7 cells assessed as inhibition of LPS-induced IL-6 release at 10 uM treated 2 hrs before LPS challenge measured after 24 hrs by ELISA (reference value: 45.1 +/- 5.6 pg/ml); type: functional
[10] = tested on: RAW264.7; experiment: Antiinflammatory activity in mouse RAW264.7 cells assessed as inhibition of LPS-induced TNF-alpha release at 10 uM treated 2 hrs before LPS challenge measured after 12 hrs by ELISA (reference value: 11.8 +/- 1.2 pg/ml); type: functional
[11] = molecular target: T1, Peroxisome proliferator-activated receptor gamma (Mus musculus); experiment: Inhibition of PPARgamma in mouse RAW264.7 cells assessed as inhibition of LPS-induced ERK1/2 phosphorylation at 10 uM after 4 hrs by Western blot analysis; type: cell-based; procedure, shortened: as §2
[12] = molecular target: T1, Peroxisome proliferator-activated receptor gamma (Mus musculus); experiment: Inhibition of PPARgamma in mouse RAW264.7 cells assessed as inhibition of LPS-induced IkappaBalpha phosphorylation at 10 uM after 4 hrs by Western blot analysis; type: cell-based; procedure, shortened: as §2
[13] = molecular target: T1, Peroxisome proliferator-activated receptor gamma (Mus musculus); experiment: Inhibition of PPARgamma in mouse RAW264.7 cells assessed as inhibition of LPS-induced JNK phosphorylation at 10 uM after 4 hrs by Western blot analysis; type: cell-based; procedure, shortened: as §2
[14] = molecular target: T1, Peroxisome proliferator-activated receptor gamma (Mus musculus); experiment: Inhibition of PPARgamma in mouse RAW264.7 cells assessed as inhibition of LPS-induced p38 MAPK phosphorylation at 10 uM after 4 hrs by Western blot analysis; type: cell-based; procedure, shortened: as §2
[15] = tested on: RAW264.7; experiment: Antiinflammatory activity in mouse RAW264.7 cells assessed as inhibition of LPS-induced TNF-alpha release at 10 uM treated 2 hrs before LPS challenge measured after 24 hrs by ELISA (reference value: 38.3 +/- 3.3 pg/ml); type: functional
[16] = tested on: RAW264.7; experiment: Antiinflammatory activity in mouse RAW264.7 cells assessed as inhibition of LPS-induced TNF-alpha release at 10 uM treated 2 hrs before LPS challenge measured by ELISA; type: functional, cell-based; details: TDE = time-dependent effect
[17] = tested on: RAW264.7; experiment: Antiinflammatory activity in mouse RAW264.7 cells assessed as inhibition of LPS-induced IL-6 release at 10 uM treated 2 hrs before LPS challenge measured after 6 hrs by ELISA (reference value: 7.2 +/- 0.9 pg/ml); type: functional
[18] = molecular target: T1, Peroxisome proliferator-activated receptor gamma (Mus musculus); experiment: Inhibition of PPARgamma in mouse RAW264.7 cells assessed as inhibition of LPS-induced NF-kappaB 65 phosphorylation at 10 uM after 4 hrs by Western blot analysis; type: cell-based; procedure, shortened: as §2
[19] = tested on: RAW264.7; experiment: Antiinflammatory activity in mouse RAW264.7 cells assessed as inhibition of LPS-induced IL-6 release at 10 uM treated 2 hrs before LPS challenge measured after 12 hrs by ELISA (reference value: 13.9 +/- 2.6 pg/ml); type: functional
[20] = molecular target: T1, Peroxisome proliferator-activated receptor gamma (Mus musculus); experiment: Inhibition of PPARgamma in mouse RAW264.7 cells assessed as inhibition of LPS-induced JNK phosphorylation at 10 uM after 4 hrs by Western blot analysis in presence of PPARgamma antagonist GW9662; type: cell-based; procedure, shortened: as §2
[21] = molecular target: T1, Peroxisome proliferator-activated receptor gamma (Mus musculus); experiment: Inhibition of PPARgamma in mouse RAW264.7 cells assessed as inhibition of LPS-induced NF-kappaB 65 phosphorylation at 10 uM after 4 hrs by Western blot analysis in presence of PPARgamma antagonist GW9662; type: cell-based; procedure, shortened: as §2

## CCOc1cc(/C=C2\OC(=O)C(Br)=C2Br)ccc1OCc1ccccn1
[1]
  inhibition at 10 µM: 42.2%

## CCOc1cc(/C=C2\OC(=O)C(Cl)=C2Cl)ccc1OCCc1ccccn1
[1]
  inhibition at 10 µM: 50.4%

## O=C(Nc1ccccc1)c1cc([N+](=O)[O-])ccc1Cl
[2]
  viability at 48 h, 5 µM: 101%

## COc1cc(/C=C2\OC(=O)C(Cl)=C2Cl)ccc1OCc1ccccn1
[1]
  inhibition at 10 µM: 36.4%

## Cc1nc(C)c(COc2ccc(/C=C3\OC(=O)C(Br)=C3Br)cc2)nc1C
[1]
  inhibition at 10 µM: 30.1%

## O=C1O/C(=C\c2ccc(OCCc3ccccn3)cc2)C(Cl)=C1Cl
[1]
  inhibition at 10 µM: 20.2%

## CCc1ccc(CCOc2ccc(/C=C3\OC(=O)C(Br)=C3Br)cc2OC)nc1
[3]
  viability at 48 h, 10 µM: 98.1%
[4]
  inhibition: tde
[5]
  inhibition: inactive
[6]
  inhibition: inactive
[7]
  inhibition: inactive
[8]
  Activity: 347.1 pg/mL
[9]
  Activity: 6360 pg/mL
[10]
  Activity: 575.6 pg/mL
[11]
  inhibition: Active
[12]
  inhibition: Active
[13]
  inhibition: Active
[14]
  inhibition: Active
[1]
  inhibition at 10 µM: 75.8%
[15]
  Activity: 1110.5 pg/mL
[16]
  inhibition: tde
[17]
  Activity: 1705.9 pg/mL
[18]
  inhibition: Active
[19]
  Activity: 2528.4 pg/mL
[20]
  inhibition: inactive
[21]
  inhibition: inactive

## Cc1nc(C)c(COc2cccc(/C=C3\SC(=O)NC3=O)c2)nc1C
[1]
  inhibition at 10 µM: 23.5%

## CCc1ccc(CCOc2ccc(/C=C3\OC(=O)C(Br)=C3Br)cc2)nc1
[1]
  inhibition at 10 µM: 43.6%

## CCc1ccc(CCOc2ccc(/C=C3\OC(=O)C(Cl)=C3Cl)cc2)nc1
[1]
  inhibition at 10 µM: 40.8%

## COc1cc(/C=C2\OC(=O)C(Br)=C2Br)ccc1OCCc1ccccn1
[1]
  inhibition at 10 µM: 54.7%

## COc1ccc2c(c1)c(CC(=O)O)c(C)n2C(=O)c1ccc(Cl)cc1 [INDOMETHACIN]
[3]
  viability at 48 h, 10 µM: 101%
[4]
  inhibition: tde
[8]
  Activity: 366.5 pg/mL
[9]
  Activity: 7645.9 pg/mL
[10]
  Activity: 612.6 pg/mL
[1]
  inhibition at 10 µM: 31.3%
[15]
  Activity: 1242 pg/mL
[16]
  inhibition: tde
[17]
  Activity: 2313.5 pg/mL
[19]
  Activity: 2989.6 pg/mL

## CCOc1cc(/C=C2\OC(=O)C(Br)=C2Br)ccc1OCCc1ccc(CC)cn1
[3]
  viability at 48 h, 10 µM: 93.1%
[4]
  inhibition: tde
[5]
  inhibition: inactive
[6]
  inhibition: inactive
[7]
  inhibition: inactive
[8]
  Activity: 323.8 pg/mL
[9]
  Activity: 2360.2 pg/mL
[10]
  Activity: 519.8 pg/mL
[11]
  inhibition: Active
[12]
  inhibition: Active
[13]
  inhibition: Active
[14]
  inhibition: Active
[1]
  inhibition at 10 µM: 80.1%
[15]
  Activity: 1044.2 pg/mL
[16]
  inhibition: tde
[17]
  Activity: 598.1 pg/mL
[18]
  inhibition: Active
[19]
  Activity: 902.2 pg/mL
[20]
  inhibition: inactive
[21]
  inhibition: inactive

## O=C1O/C(=C\c2ccc(OCc3ccccn3)cc2)C(Br)=C1Br
[1]
  inhibition at 10 µM: 29.2%

## CN(CCOc1ccc(CC2SC(=O)NC2=O)cc1)c1ccccn1 (stereo unspecified) [ROSIGLITAZONE]
[3]
  viability at 48 h, 10 µM: 99.7%
[4]
  inhibition: tde
[8]
  Activity: 416.9 pg/mL
[9]
  Activity: 8388.6 pg/mL
[10]
  Activity: 631.3 pg/mL
[1]
  inhibition at 10 µM: 16.7%
[15]
  Activity: 1293.8 pg/mL
[16]
  inhibition: tde
[17]
  Activity: 2783.9 pg/mL
[19]
  Activity: 3477.9 pg/mL

## COc1cc(/C=C2\OC(=O)C(Cl)=C2Cl)ccc1OCCc1ccccn1
[1]
  inhibition at 10 µM: 38.9%

## CCOc1cc(/C=C2\OC(=O)C(Cl)=C2Cl)ccc1OCc1ccccn1
[1]
  inhibition at 10 µM: 36.8%

## CCOc1cc(/C=C2\OC(=O)C(Br)=C2Br)ccc1OCCc1ccccn1
[1]
  inhibition at 10 µM: 62.9%

## COc1cc(/C=C2\SC(=O)NC2=O)ccc1OCc1nc(C)c(C)nc1C
[1]
  inhibition at 10 µM: 24.9%

## O=C1O/C(=C\c2ccc(OCc3ccccn3)cc2)C(Cl)=C1Cl
[1]
  inhibition at 10 µM: 16.3%

## O=C1O/C(=C\c2ccc(OCCc3ccccn3)cc2)C(Br)=C1Br
[1]
  inhibition at 10 µM: 38%

## CCOc1cc(/C=C2\SC(=O)NC2=O)ccc1OCc1nc(C)c(C)nc1C
[1]
  inhibition at 10 µM: 30.7%

## Cc1nc(C)c(COc2ccc(/C=C3\SC(=O)NC3=O)cc2)nc1C
[1]
  inhibition at 10 µM: 19.3%

## COc1cc(/C=C2\OC(=O)C(Br)=C2Br)ccc1OCc1ccccn1
[1]
  inhibition at 10 µM: 33.9%

## COc1cc(/C=C2\OC(=O)C(Br)=C2Br)ccc1OCc1nc(C)c(C)nc1C
[1]
  inhibition at 10 µM: 37.2%
